Results reported in ChEMBL document CHEMBL1139755, “Synthesis and in vitro antibacterial activity of novel methylamino piperidinyl oxazolidinones” (2007).
In brackets after ≈: the same amount, converted by molar mass.

What was measured:
Bacillus subtilis = assay: Antibacterial activity against Bacillus subtilis ATCC 6633 by broth microdilution method; format: functional
In short: (§1)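 Endpoint is the minimum inhibitory concentration, determined by broth microdilution against a panel of susceptible Gram-positive strains. Values are reported as a range spanning two concentrations (for example 8–16). Values above the top concentration tested are given as >16.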

[1] = tested on: Staphylococcus epidermidis; assay: Antibacterial activity against Staphylococcus epidermidis ATCC 12228 by broth microdilution method; format: functional; in short: as §1
Enterococcus faecalis [2] = assay: Antibacterial activity against Enterococcus faecalis ATCC 29212 by broth microdilution method; format: functional; in short: as §1
Enterococcus faecalis [3] = assay: Antibacterial activity against Enterococcus faecalis ATCC 14506 by broth microdilution method; format: functional; in short: as §1
Staphylococcus aureus [4] = assay: Antibacterial activity against Staphylococcus aureus ATCC 33591 by broth microdilution method; format: functional; in short: as §1
Staphylococcus aureus [5] = assay: Antibacterial activity against Staphylococcus aureus ATCC 29213 by broth microdilution method; format: functional; in short: as §1
Staphylococcus aureus [6] = assay: Antibacterial activity against Staphylococcus aureus ATCC 33592 by broth microdilution method; format: functional; in short: as §1
Enterococcus faecalis [7] = assay: Antibacterial activity against multidrug resistant Enterococcus faecalis ATCC 700802 by broth microdilution method; format: functional
Enterococcus faecium = assay: Antibacterial activity against vancomycin-resistant Enterococcus faecium ATCC 700221 by broth microdilution method; format: functional
Staphylococcus aureus [8] = assay: Antibacterial activity against Staphylococcus aureus ATCC 25923 by broth microdilution method; format: functional; in short: as §1
Staphylococcus aureus [9] = assay: Antibacterial activity against linezolid-resistant Staphylococcus aureus NRS 119 by broth microdilution method; format: functional
In short: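 Linezolid-resistant S. aureus strain obtained from NARSA; minimum inhibitory concentration found by broth microdilution and reported as a concentration range.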

Staphylococcus aureus [10] = assay: Antibacterial activity against methicillin-resistant Staphylococcus aureus ATCC 700699 by broth microdilution method; format: functional
Streptococcus pneumoniae = assay: Antibacterial activity against multidrug-resistant Streptococcus pneumoniae ATCC 700904 by broth microdilution method; format: functional
[11] = tested on: Staphylococcus epidermidis; assay: Antibacterial activity against Staphylococcus epidermidis ATCC 155 by broth microdilution method; format: functional; in short: as §1
Streptococcus pyogenes = assay: Antibacterial activity against Streptococcus pyogenes ATCC 14289 by broth microdilution method

Structure (SMILES) | MIC (Bacillus subtilis) [µg/mL] | MIC [1] [µg/mL] | MIC (Enterococcus faecalis [2]) [µg/mL] | MIC (Enterococcus faecalis [3]) [µg/mL] | MIC (Staphylococcus aureus [4]) [µg/mL] | MIC (Staphylococcus aureus [5]) [µg/mL] | MIC (Staphylococcus aureus [6]) [µg/mL] | MIC (Enterococcus faecalis [7]) [µg/mL] | MIC (Enterococcus faecium) [µg/mL] | MIC (Staphylococcus aureus [8]) [µg/mL] | MIC (Staphylococcus aureus [9]) [µg/mL] | MIC (Staphylococcus aureus [10]) [µg/mL] | MIC (Streptococcus pneumoniae) [µg/mL] | MIC [11] [µg/mL] | MIC (Streptococcus pyogenes) [µg/mL]
CC(=O)NC[C@H]1CN(c2ccc(N(C)C3CCN(C(=O)/C=C/c4ccc5c(c4)OCO5)CC3)c(F)c2)C(=O)O1 | 2 (≈ 3.71 µM) | 8 (≈ 14.9 µM) | 8 (≈ 14.9 µM) | > 16 | 8 (≈ 14.9 µM) | > 16 | > 16 | > 16 | > 16 | > 16 | > 16 | > 16 | > 16 | > 16 | > 16
CC(=O)NC[C@H]1CN(c2ccc(N(C)C3CCNCC3)c(F)c2)C(=O)O1 | > 16 | > 16 | > 16 | > 16 | > 16 | > 16 | > 16 | > 16 | > 16 | > 16 | > 16 | > 16 | > 16 | > 16 | > 16
CC(=O)NC[C@H]1CN(c2ccc(N(C)C3CCN(C(=O)/C=C/c4ccco4)CC3)c(F)c2)C(=O)O1 | 2 (≈ 4.13 µM) | > 16 | > 16 | > 16 | > 16 | > 16 | > 16 | > 16 | 8 (≈ 16.5 µM) | > 16 | > 16 | 8 (≈ 16.5 µM) | > 16 | > 16 | > 16
CC(=O)NC[C@H]1CN(c2ccc(N(C)C3CCN(C(=O)/C=C/c4ccccc4)CC3)c(F)c2)C(=O)O1 | 2 (≈ 4.04 µM) | 8 (≈ 16.2 µM) | > 16 | > 16 | 8 (≈ 16.2 µM) | 8 (≈ 16.2 µM) | 4 (≈ 8.09 µM) | 8 (≈ 16.2 µM) | 4 (≈ 8.09 µM) | 8 (≈ 16.2 µM) | > 16 | 8 (≈ 16.2 µM) | 8 (≈ 16.2 µM) | 4 (≈ 8.09 µM) | 8 (≈ 16.2 µM)
CC(=O)NC[C@H]1CN(c2ccc(N(C)C3CCN(C(=O)/C=C/c4ccc(O)cc4)CC3)c(F)c2)C(=O)O1 | 2 (≈ 3.92 µM) | 8 (≈ 15.7 µM) | 4 (≈ 7.83 µM) | > 16 | 8 (≈ 15.7 µM) | > 16 | > 16 | 8 (≈ 15.7 µM) | 8 (≈ 15.7 µM) | 8 (≈ 15.7 µM) | > 16 | 4 (≈ 7.83 µM) | 8 (≈ 15.7 µM) | 8 (≈ 15.7 µM) | 8 (≈ 15.7 µM)
CC(=O)NC[C@H]1CN(c2ccc(N(C)C3CCN(C(=O)/C=C/c4ccc([N+](=O)[O-])o4)CC3)c(F)c2)C(=O)O1 | 0.5 (≈ 0.944 µM) | 1 (≈ 1.89 µM) | 2 (≈ 3.78 µM) | 4 (≈ 7.55 µM) | 1 (≈ 1.89 µM) | 2 (≈ 3.78 µM) | 1 (≈ 1.89 µM) | 8 (≈ 15.1 µM) | 1 (≈ 1.89 µM) | 2 (≈ 3.78 µM) | 2 (≈ 3.78 µM) | 1 (≈ 1.89 µM) | 0.25 (≈ 0.472 µM) | 0.25 (≈ 0.472 µM) | 2 (≈ 3.78 µM)
CC(=O)NC[C@H]1CN(c2ccc(N(C)C3CCN(C(=O)/C=C/c4ccc([N+](=O)[O-])cc4)CC3)c(F)c2)C(=O)O1 | 4 (≈ 7.41 µM) | 8 (≈ 14.8 µM) | > 16 | > 16 | > 16 | > 16 | > 16 | > 16 | > 16 | > 16 | > 16 | 8 (≈ 14.8 µM) | > 16 | 8 (≈ 14.8 µM) | > 16
CC(=O)NC[C@H]1CN(c2ccc(N(C)C3CCN(C(=O)/C=C/C4CCCCC4)CC3)c(F)c2)C(=O)O1 | 8 (≈ 16 µM) | > 16 | > 16 | 8 (≈ 16 µM) | > 16 | 8 (≈ 16 µM) | 8 (≈ 16 µM) | 8 (≈ 16 µM) | 8 (≈ 16 µM) | 8 (≈ 16 µM) | > 16 | 4 (≈ 7.99 µM) | 8 (≈ 16 µM) | 8 (≈ 16 µM) | > 16
CC(=O)NC[C@H]1CN(c2ccc(N(C)C3CCN(C(=O)/C=C/c4c[nH]c5ccccc45)CC3)c(F)c2)C(=O)O1 | 2 (≈ 3.75 µM) | 4 (≈ 7.5 µM) | 8 (≈ 15 µM) | > 16 | 8 (≈ 15 µM) | > 16 | > 16 | 8 (≈ 15 µM) | 8 (≈ 15 µM) | 8 (≈ 15 µM) | > 16 | 2 (≈ 3.75 µM) | 8 (≈ 15 µM) | 4 (≈ 7.5 µM) | 8 (≈ 15 µM)
CC(=O)NC[C@H]1CN(c2ccc(N(C)C3CCN(C(=O)/C=C/c4ccc(CO)o4)CC3)c(F)c2)C(=O)O1 | > 16 | > 16 | > 16 | > 16 | > 16 | > 16 | > 16 | > 16 | > 16 | > 16 | > 16 | > 16 | > 16 | > 16 | > 16
CC(=O)NC[C@H]1CN(c2ccc(N3CCN(C(=O)CO)CC3)c(F)c2)C(=O)O1 [EPEREZOLID] | 0.5 (≈ 1.27 µM) | 2 (≈ 5.07 µM) | 2 (≈ 5.07 µM) | 2 (≈ 5.07 µM) | 1 (≈ 2.54 µM) | 2 (≈ 5.07 µM) |  | 1 (≈ 2.54 µM) |  | 2 (≈ 5.07 µM) | > 16 | 1 (≈ 2.54 µM) | 0.25 (≈ 0.634 µM) |  | 0.25 (≈ 0.634 µM)
CC(=O)NC[C@H]1CN(c2ccc(N3CCOCC3)c(F)c2)C(=O)O1 [LINEZOLID] | 1 (≈ 2.96 µM) | 2 (≈ 5.93 µM) |  |  | 1 (≈ 2.96 µM) |  |  |  |  | 1 (≈ 2.96 µM) | > 16 | 1 (≈ 2.96 µM) |  | 1 (≈ 2.96 µM) | 0.5 (≈ 1.48 µM)
CC(=O)NC[C@H]1CN(c2ccc(N3CCN(Cc4ccc([N+](=O)[O-])o4)CC3)c(F)c2)C(=O)O1 [RANBEZOLID] | 0.25 (≈ 0.542 µM) | 0.5 (≈ 1.08 µM) |  | 2 (≈ 4.33 µM) | 1 (≈ 2.17 µM) | 1 (≈ 2.17 µM) | 1 (≈ 2.17 µM) | 1 (≈ 2.17 µM) | 2 (≈ 4.33 µM) | 1 (≈ 2.17 µM) | > 16 | 0.5 (≈ 1.08 µM) | 0.25 (≈ 0.542 µM) | 0.25 (≈ 0.542 µM) | 2 (≈ 4.33 µM)
